Compound activity deposited in PubChem BioAssay by The Scripps Research Institute Molecular Screening Center.
Compounds with a hit are over-represented: about 2% of the library has one in this group of screens.
SIAE primary = human SIAE inhibitors, primary screen, biochemical, fluorescence polarization, FP-Rh probe, 1536-well HTS; Sialate O-acetylesterase (Homo sapiens), Q9HAT2; SIAE FP-Rh probe binding; inhibition, % at 9.66 µM; 370,000 compounds, 0.69% hits; AID 1053197, 2014;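 active means inhibition above a cutoff: mean of compounds within the control limits plus 3 SD of those, cut at about 17% in these data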;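 further: 0% = plate median of compound wells and 100% = probe without SIAE protein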
Target sequence (Q9HAT2 whole entry, looked up): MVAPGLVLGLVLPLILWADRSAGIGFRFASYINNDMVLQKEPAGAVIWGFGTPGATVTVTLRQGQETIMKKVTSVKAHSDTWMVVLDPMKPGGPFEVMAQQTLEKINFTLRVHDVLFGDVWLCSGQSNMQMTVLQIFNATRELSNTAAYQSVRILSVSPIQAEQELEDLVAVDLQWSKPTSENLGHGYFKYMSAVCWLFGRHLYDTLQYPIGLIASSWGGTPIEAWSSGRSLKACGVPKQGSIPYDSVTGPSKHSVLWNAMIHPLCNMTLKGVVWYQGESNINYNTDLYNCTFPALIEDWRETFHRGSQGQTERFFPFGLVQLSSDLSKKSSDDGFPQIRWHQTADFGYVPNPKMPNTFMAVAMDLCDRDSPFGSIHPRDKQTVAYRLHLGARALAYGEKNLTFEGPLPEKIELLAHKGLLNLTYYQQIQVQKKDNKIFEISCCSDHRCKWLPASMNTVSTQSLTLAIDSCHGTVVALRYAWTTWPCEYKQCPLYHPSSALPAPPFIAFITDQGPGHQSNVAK
TCR-CD3 inh = inhibitors of human TCR-CD3 interaction, primary screen, biochemical, fluorescence, TAMRA-labeled TCR probe | 360,000 compounds, 0.37% hits | AID 651800, 2012 | T-cell receptor (TCR) | inhibition, % at 9.4 µM; in the data active means inhibition above about 19%;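 further: recombinant mutant TCR 2C K166C tagged with TAMRA read by polarization; 0% = receptor in buffer alone and 100% = receptor with positive control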
ABHD4 inh = ABHD4 inhibitors, primary screen, biochemical, fluorescence polarization, mouse; (Lyso)-N-acylphosphatidylethanolamine lipase (Mus musculus), Q8VD66; purified mABHD4, FP-Rh probe fluorescence polarization; inhibition, % at 8.92 µM; 370,000 compounds, 0.54% hits;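 active means inhibition exceeding the mean over every tested compound plus 3 SD, cut at about 30% in these data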;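 further: 0% = plate median of compound wells and 100% = S159A mutant with DMSO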
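Assay system: mouse ABHD4 enzyme, wild type / Also added: fluorescent activity-based probe FP-Rh / Doses: single nominal dose of 8.92 µM, 0.89% DMSO final / Timing: 45 min compound pre-incubation plus 60 min probe step, 25 °C / Signal: FP readout, ex 525 nm / em 598 nm / Control set: S159A mutant/DMSO as 100%, compound-well median as 0%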
PAD4 FP inh = human PAD4 inhibitors, primary screen, biochemical, fluorescence polarization, 1536-well format; inhibition, % at 6.36 µM; Protein-arginine deiminase type-4 (Homo sapiens), Q9UM07; recombinant PAD4, RCA probe fluorescence polarization; 330,000 compounds, 0.41% hits;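 active means percent inhibition above a cutoff equal to the mean of all tested compounds plus 3 SD, cut at about 15% in these data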;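 further: 0% = PAD4 with RCA probe and DMSO and 100% = probe without PAD4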
TDP2 inh = human TDP2 enzyme inhibitors, primary screen, biochemical, epi absorbance, recombinant enzyme; Tyrosyl-DNA phosphodiesterase 2 (Homo sapiens), O95551; T5PNP hydrolysis, p-nitrophenol absorbance 415 nm; inhibition, % at 12.8 µM; 370,000 compounds, 0.34% hits;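 active means inhibition above the mean of all tested compounds plus 3 SD, set per campaign, cut at about 25% in these data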;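 further: 0% = DMSO with enzyme and 100% = buffer with substrate but no TDP2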
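System – recombinant human TDP2 · Amount – 120 nM TDP2 per well · Buffer or medium – Mg2+-containing Tris-HCl buffer, pH 7.5 · Reagent – T5PNP substrate, 5 mM · Dosing – 12.8 µM single point, 1% DMSO · Incubation – 2 h at 37 °C · Measured by – epi absorbance · Read-out basis – percent inhibition · Benchmarks – high control without enzyme, low control DMSO plus TDP2 · Repeats – singlicate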
HTRA1 inh = HTRA1 serine protease inhibitors, primary screen, biochemical, fluorescence polarization, HTS. recombinant HTRA1, FP-rhodamine activity-based probe. inhibition, % at 5.96 µM. Q92743. 340,000 compounds, 0.5% hits; in the data active means inhibition above about 36%;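 further: 0% = enzyme with DMSO and 100% = wells lacking enzyme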
ABHD4 confirm = ABHD4 inhibitors, retest, confirmation, biochemical, fluorescence polarization, mouse; shares compounds with ABHD4 inh; purified mABHD4, FP-Rh probe fluorescence polarization; inhibition, % at 8.92 µM; 1,800 compounds, 55% hits;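 active means mean inhibition across replicates above the hit cutoff set in the primary screen, cut at about 30% in these data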;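 further: 0% = wild-type ABHD4 with DMSO and 100% = catalytically dead S159A mutant with DMSO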
* hit, by the source's call; nt = no result shown.

SMILES | SIAE primary | TCR-CD3 inh | ABHD4 inh | PAD4 FP inh | TDP2 inh | HTRA1 inh | ABHD4 confirm
O=C1CS/C(=C\[N+](=O)[O-])N1c1ccccc1 | 3.6 | 0.7 | 31.2* | -6.1 | 7.5 | 5.6 | -1.5
COc1ccc(CN2CCSCC2)c(C)c1C | 5.2 | -4.2 | 7.6 | nt | 2.1 | -4.3 | nt
O=[N+]([O-])c1cccnc1C1OCCO1 | -2.4 | 5.6 | 1.0 | nt | 5.3 | 0.3 | nt
Cc1cc(C(=O)N/N=C/c2c(C)nn(-c3ccccc3)c2C)c(C)o1 | -2.9 | -14.8 | -1.8 | 0.9 | -10.1 | 0.2 | nt
COC(=O)C1(C)CCCC2(C)C1CCC13OCC(CC21)C(O)(C(C)C)C3O (centres undefined) | -0.8 | -3.2 | 7.2 | nt | 4.8 | -1.1 | nt
COc1ccccc1/C=C/C=N/Nc1cccc(C(=O)O)c1 | 3.8 | -1.9 | 16.1 | -7.6 | -4.4 | 5.6 | nt
CC1CCC2(CC1)NC(=O)N(CC(=O)Nc1cccnc1Cl)C2=O (centres undefined) | -1.9 | 0.6 | -2.1 | -1.4 | -0.4 | -3.8 | nt
CCCC1NC(=O)c2cc3ccccc3cc2-n2c1nc1cc(Cl)ccc1c2=O (centres undefined) | -3.6 | 4.0 | -1.4 | nt | 4.6 | -70.4 | nt
CCc1c(-c2ccc(Br)cc2)ncn1Cc1cccc(-c2ccccc2)c1 | -11.8 | 2.2 | -0.9 | nt | 3.4 | nt | nt
O=C(O)c1cccc(-c2ccc(/C=N/Nc3ccc([N+](=O)[O-])cc3)o2)c1 | -8.6 | -2.1 | 38.7* | -2.5 | -17.2 | 4.2 | 52.7*
Cc1cc(C)n(CC(=O)Nc2ccc3c(c2)OCO3)c(=O)c1C#N | 4.1 | 2.1 | 31.0* | 4.7 | 7.7 | -5.0 | -8.4
CC(C)C[C@@H]1CN=C(N)N1C[C@@H]1CCCN1C[C@@H](C(C)C)N1C[C@@H](Cc2ccccc2)N(CCc2ccc(Cl)c(Cl)c2)C1=N | 6.5 | 3.7 | 34.1* | 2.0 | 4.8 | 0.9 | 22.4
O=C1c2ccccc2C(=O)c2cc(S(=O)(=O)Nc3ccccc3)ccc21 | 4.7 | -1.6 | 39.9* | -3.0 | -5.7 | 8.3 | 53.2*
CCC(=O)Nc1cc(OC)c(NC(=S)Nc2ccccc2CC)cc1OC | 11.2 | 2.8 | 42.6* | nt | 2.3 | 4.3 | -4.7
NC(=S)n1[nH]c(-c2ccc([N+](=O)[O-])cc2)c(N=Nc2cccc([N+](=O)[O-])c2)c1=O | -2.6 | -5.0 | 30.0* | nt | 3.8 | 6.6 | 54.3*
O=C(O)c1cccc(NS(=O)(=O)c2ccc3c(c2)C(=O)c2ccccc2C3=O)c1 | -5.5 | -1.3 | 45.0* | -4.6 | 11.1 | 2.0 | 36.7*
CCOC(=O)C(=O)Nc1nc(-c2ccc3c(c2)CCN3C(=O)C2CC2)c(C)s1 | -0.3 | 5.8 | 38.9* | -0.6 | -1.6 | -1.8 | 18.5
O=C(Nc1ccc(Cl)cc1)O[C@@H]1CC[C@@]23CCCN2C(=O)CCC[C@H]3C1 | -1.8 | nt | -5.4 | nt | 1.5 | nt | nt
Cc1c(C(=O)O)cccc1-c1ccc(/C=N/Nc2ccc(Br)cc2)o1 | 13.9 | 6.7 | 34.6* | -4.2 | 12.3 | 11.5 | 41.6*
O=C(CN1C2=NCCN2c2ccccc21)c1ccc(Br)cc1 | -6.2 | 4.8 | 1.9 | -5.3 | 2.7 | -8.1 | nt
CC(=O)CC[C@@H]1CC[C@]2(CCCN(S(=O)(=O)C3CCCCC3)C2)O1 | 0.3 | nt | 2.3 | nt | 1.5 | nt | nt
Nc1ccc2c(c1)-c1ccccc1S(=O)(=O)N2 | 14.0 | 0.5 | 49.9* | 5.5 | 3.6 | 29.6 | 31.1*
COc1ccc(/C=C/C(=O)NC(=S)NNC(=O)c2cnccn2)cc1 | -3.1 | 7.1 | 17.3 | 0.5 | -1.3 | 11.2 | nt
CCCCCNC(=O)c1ccc2c(=O)[nH]c3c(C(=O)NCC4CCCO4)sc(=S)n3c2c1 (centres undefined) | -0.6 | 11.6 | 32.3* | -4.8 | -0.4 | 9.4 | 40.1*
CCOCCCNC(=O)C(c1ccc(OC)cc1)N(Cc1cccs1)C(=O)c1ccccn1 (centres undefined) | -3.0 | 3.2 | -0.3 | -0.3 | 6.2 | -1.0 | nt
SMILES | SIAE primary | TCR-CD3 inh | ABHD4 inh | PAD4 FP inh | TDP2 inh | HTRA1 inh | ABHD4 confirm
O=C(O)c1ccc(N/N=C/c2ccc(-c3cccc(Cl)c3)o2)cc1 | 16.4 | 0.8 | 49.5* | -3.4 | 0.1 | -5.9 | 64.8*
COc1cccc(CN(C(=O)c2ccccc2Cl)C2CCS(=O)(=O)C2)c1 (centres undefined) | 4.5 | -3.9 | -0.7 | 2.8 | 5.8 | 6.3 | nt
O=C(O)c1ccc(C2NCC(c3ccccc3Cl)c3c2[nH]c2ccccc32)cc1 (centres undefined) | 0.0 | -2.0 | 7.4 | 2.4 | 14.3 | -26.9 | nt
CCC(CO)Oc1cc(NCc2ccc(C(C)(C)C)cc2)c2ncn(C(C)C)c2c1 (centres undefined) | 4.1 | 9.8 | 30.0* | -6.6 | -6.4 | 13.5 | 33.7*
CCN(CC)CCNC(=O)CN1C(=O)CSc2ccc(S(=O)(=O)N3CCOCC3)cc21 | -3.3 | -3.2 | 1.3 | nt | 7.4 | 7.8 | nt
O=C(OCc1nnc(-c2ccc(Cl)cc2)o1)C12CC3CC(CC(O)(C3)C1)C2 | -3.7 | 1.2 | -5.6 | -4.5 | 0.6 | -1.9 | nt
COc1cccc2c(=O)c3cccc(N)c3[nH]c12 | 6.4 | 17.9 | 58.1* | -6.2 | 2.1 | 31.6 | 65.6*
CCOc1ccccc1C1C(C(N)=O)=C(C)Nc2nc(CCCO)nn21 (centres undefined) | -3.9 | -5.0 | 31.3* | 2.1 | -3.0 | -7.2 | 8.2
Cc1ccc(S(=O)(=O)NC[C@H]2O[C@@H](n3cnc4c(N)ncnc43)[C@H](O)[C@@H]2O)cc1 | 2.8 | 4.0 | 0.9 | nt | 0.3 | nt | nt
CSc1nc(O)c(C(c2ccccc2Cl)c2c(O)nc(SC)[nH]c2=O)c(=O)[nH]1 | 0.5 | -14.3 | -0.2 | 0.4 | -1.3 | 5.2 | nt
COc1cc(NC(=O)Nc2ccc3c(c2)OCO3)cc(OC)c1OC | 3.8 | 4.2 | -3.6 | -2.9 | -2.6 | 0.9 | nt
O=[N+]([O-])c1ccc(C=NNc2ccc(S(=O)(=O)O)cc2)cc1 | 0.6 | 3.8 | 33.4* | nt | 0.3 | 10.7 | 50.2*
COc1ccc(C2/C(=C(/O)c3ccc(C)cc3)C(=O)C(=O)N2C)cc1 (centres undefined) | 12.0 | 1.8 | 1.0 | -7.2 | -14.7 | -5.4 | nt
O=C(CSc1n[nH]c(=O)[nH]c1=O)Nc1ccc2c(c1)C(=O)c1ccccc1C2=O | -2.8 | 15.9 | 38.2* | 1.3 | 19.9 | 4.9 | 56.1*
Cc1ccc(CNC(=O)c2ccc3c(=O)[nH]c4c(C(=O)NCC5CCCO5)sc(=S)n4c3c2)cc1 (centres undefined) | 10.3 | 6.0 | 33.0* | -2.9 | 12.2 | 9.8 | 40.8*
COc1cc(C2NCC(c3ccc(Cl)cc3Cl)c3c2[nH]c2ccccc32)cc(OC)c1OC (centres undefined) | 0.4 | -4.5 | 43.6* | -4.6 | -10.6 | -33.5 | 58.8*
CC(=O)Nc1ccc(S(=O)(=O)Nc2nc3ccccc3nc2Nc2ccc(C(=O)O)c(O)c2)cc1 | -23.8 | 18.6 | 42.6* | 5.5 | 4.4 | 33.9 | 43.1*
